Experimental data as given in paper PMC8361970 (Pediatric Diabetes, 2021).

Legend:
Format in all cases: in vivo, human
[1] = test system: children and adolescents (6–17 years) with type 1 diabetes, insulin-induced hypoglycemia; conditions: for Mean PG increase from baseline after 30 min: 30 min after single SC dose, full analysis set; for IV glucose rescue required (participants): within 45 min of single SC dose
In short: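 After an overnight fast, IV insulin glulisine was infused until PG fell below 80 mg/dL. Five min later, if PG was 54–80 mg/dL, a single SC injection was given. Central-lab PG was taken pre-dose and at 4–45 min (60 min if ≥21 kg). Change from baseline was analysed by ANCOVA (treatment, age group, injection site; baseline PG covariate), with PG at rescue carried forward.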

[2] = test system: children and adolescents (6–17 years) with type 1 diabetes; experiment: Phase 3 trial: adverse events; conditions: for Duration of nausea AEs / Duration of vomiting AEs: majority of events; for Onset of nausea AEs after dosing: most AEs of nausea
[3] = test system: children and adolescents (6–17 years) with type 1 diabetes; experiment: Phase 3 trial: anti-drug antibodies; conditions: the one positive participant

Substance	Mean PG increase from baseline after 30 min [1] [mg/dL]	IV glucose rescue required (participants) [1]	Duration of nausea AEs [2]	Duration of vomiting AEs [2]	Onset of nausea AEs after dosing [2] [h]	Anti-drug antibody titer [3]	Cross-reaction of anti-drug antibodies with glucagon [3]	Neutralizing activity of anti-drug antibodies [3]
dasiglucagon	98.2	none	less than 2 h	less than 5 min	1.5 to 3	low titer	did not cross‐react with glucagon	No neutralizing activity was detected
glucagon [reference compound]	8440	none	less than 2 h	less than 5 min	1.5 to 3	–	–	–
